These results are taken from ChEMBL document CHEMBL3046309, “Dihydropiperazine neonicotinoid compounds. Synthesis and insecticidal activity” (J Agric Food Chem, 2003).

One may read the mortality as the share of the test organisms that died. The term pKi denotes −log10 of the Ki, conventionally taken in molar units. Low values mean a large Ki, high ones a small Ki.

pKi: −log10 of the molar value. The source made the active and inactive calls. The calls are words filed in the database; no cut-off is given here.

In assay [1] the test system is Aphis gossypii. In words: Insecticidal activity against Aphis gossypii (cotton aphid) infested expanded cotyledon stage of summer crookneck squash seedlings assessed as mortality at 5 ppm applied as spray after 72 hr by dissecting binocular microscopic analysis relative to control. It is filed as functional. The method, boiled down: (§1)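 Four replicate plants per rate; controls were eight plants sprayed with blank-stock diluent. Plants held 72 h at about 74 °F, 40% RH, 24 h photoperiod. Live nonwinged aphids were counted on cotyledon undersides. Percent control was calculated by Abbott's correction against the solvent blank.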

The test system of assay [2] is Aphis gossypii. In words: Insecticidal activity against Aphis gossypii (cotton aphid) infested expanded cotyledon stage of summer crookneck squash seedlings assessed as mortality at 50 ppm applied as spray after 72 hr by dissecting binocular microscopic analysis relative to control. It is filed as functional. The method, boiled down: as §1
The subject of assay [3] is Aphis gossypii. In words: Insecticidal activity against Aphis gossypii (cotton aphid) infested expanded cotyledon stage of summer crookneck squash seedlings assessed as mortality at 0.5 ppm applied as spray after 72 hr by dissecting binocular microscopic analysis relative to control. It is filed as functional. The method, boiled down:
as §1

Assay [4] has as its target T1, Nicotinic acetylcholine receptor alpha 5 subunit (Musca domestica, UniProt A9XFY4).
T1 sequence (A9XFY4 whole entry): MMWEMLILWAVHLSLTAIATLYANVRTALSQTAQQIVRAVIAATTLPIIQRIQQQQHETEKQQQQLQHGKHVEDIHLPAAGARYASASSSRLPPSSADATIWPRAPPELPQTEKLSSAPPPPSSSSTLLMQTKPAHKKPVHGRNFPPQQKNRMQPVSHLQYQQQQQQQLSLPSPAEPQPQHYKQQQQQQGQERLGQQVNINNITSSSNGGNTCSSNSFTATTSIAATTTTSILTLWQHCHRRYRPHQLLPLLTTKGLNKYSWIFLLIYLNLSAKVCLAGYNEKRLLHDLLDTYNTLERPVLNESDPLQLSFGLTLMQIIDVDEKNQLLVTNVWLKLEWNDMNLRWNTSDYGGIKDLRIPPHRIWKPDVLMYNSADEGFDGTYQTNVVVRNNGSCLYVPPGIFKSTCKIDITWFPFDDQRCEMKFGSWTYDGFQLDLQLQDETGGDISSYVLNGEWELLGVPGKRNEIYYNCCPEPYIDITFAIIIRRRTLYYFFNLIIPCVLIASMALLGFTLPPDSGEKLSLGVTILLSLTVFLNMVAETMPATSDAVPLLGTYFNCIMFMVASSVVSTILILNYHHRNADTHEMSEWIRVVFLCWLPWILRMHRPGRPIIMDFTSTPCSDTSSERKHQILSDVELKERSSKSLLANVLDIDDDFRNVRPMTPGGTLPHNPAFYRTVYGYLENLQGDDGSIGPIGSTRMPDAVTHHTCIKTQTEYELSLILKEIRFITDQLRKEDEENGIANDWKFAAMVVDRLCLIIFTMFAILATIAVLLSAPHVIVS
In words: Displacement of [3H]imidacloprid from nicotinic acetylcholine receptor in Musca domestica (house fly) head membrane after 1 hr by liquid scintillation counting analysis. The essentials:
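Housefly heads separated from liquid-nitrogen-frozen adults, homogenized in ice-cold sucrose/EDTA/Tris-HCl/PMSF buffer. Membranes were prepared by 1000g then twice 35000g spins, resuspended in 50 mM Tris-HCl pH 7.4 and stored at -80 °C. Binding buffer was 120 mM NaCl, 50 mM Tris-HCl pH 7.4, with [3H]imidacloprid at 2 nM final and DMSO ≤0.25%. Incubation 1 h at 22 °C, then GF/C filtration. Nonspecific binding was set with 10^-4 M nicotine. Three runs in triplicate.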

Assay [5] deals with Aphis gossypii. In words: Insecticidal activity against Aphis gossypii (cotton aphid) infested expanded cotyledon stage of summer crookneck squash seedlings assessed as mortality at 0.78 ppm applied as spray after 72 hr by dissecting binocular microscopic analysis relative to control. It is filed as functional. The method, boiled down:
as §1

For another assay, the system named is Nilaparvata lugens. In words: Insecticidal activity against Nilaparvata lugens (brown plant hopper). It is filed as functional, organism-based.
Another assay has as its system Nephotettix cincticeps. In words: Insecticidal activity against Nephotettix cincticeps (green rice leafhopper). It is filed as functional, organism-based.
The subject of the next assay is Bemisia tabaci. In words: Insecticidal activity against Bemisia tabaci (sweet potato whitefly). Format: functional, organism-based.

Turning to `CN1CCN=C(N(C#N)Cc2ccc(Cl)nc2)C1=O`, the mortality at 5 ppm in the assay on Aphis gossypii [1] is < 50%. In the assay on Aphis gossypii [2], the mortality at 50 ppm was < 50%.
With `N#C/N=C1/NCCN(Cc2ccc(Cl)nc2)C1=O`, the mortality at 0.5 ppm in the assay with Aphis gossypii [3] is < 50%. Besides, the mortality at 5 ppm in the assay with Aphis gossypii [1] worked out at 50%. Further, the mortality at 50 ppm with Aphis gossypii [2] worked out at 90%. This compound had a negative-log Ki (pKi) in assay [4] of 6.36.
Taken in the same sequence, the figures for `O=C1NCCN(Cc2ccc(Cl)nc2)C1=O` were 50%, 90%, 90% and 6.40.
`CN1CCN(Cc2cnc(Cl)s2)/C(=N\C#N)C1=O`: the mortality at 0.78 ppm in the assay with Aphis gossypii [5] was determined as 70%. For the same compound, in the assay on Aphis gossypii [2], the mortality at 50 ppm is 90%. For the same compound, the pKi in assay [4] was 8.40.
In the case of `CN(C)C(=O)/C(=N\C#N)N(C)Cc1ccc(Cl)nc1`, the mortality at 5 ppm in the assay on Aphis gossypii [1] is < 50%. For the same compound, the mortality at 50 ppm in the assay on Aphis gossypii [2] was determined as 50%. The pKi in assay [4] is 5.42.
With `CN1CCN(CC2CCOC2)/C(=N\C#N)C1=O` (stereo not drawn), the mortality at 5 ppm with Aphis gossypii [1] was < 50%. Further, in the assay with Aphis gossypii [2], the mortality at 50 ppm was < 50%. The compound also had a pKi in assay [4] of 6.29.
`O=C1/C(=N\S(=O)(=O)C(F)(F)F)NCCN1Cc1ccc(Cl)nc1`: the mortality at 0.5 ppm in the assay with Aphis gossypii [3] is < 50%. For the same compound, the mortality at 5 ppm in the assay with Aphis gossypii [1] was 90%. Besides, the mortality at 50 ppm with Aphis gossypii [2] was determined as 90%. In addition, the negative logarithm of the Ki (pKi) in assay [4] was 6.23.
Consider `NC(=S)N/N=C1/NCCN(Cc2ccc(Cl)nc2)C1=O`, for which the mortality at 5 ppm in the assay with Aphis gossypii [1] is < 50%. Further, the mortality at 50 ppm in the assay on Aphis gossypii [2] was < 50%. In assay [4], this compound showed a pKi of 5.41.
For the compound `CN1CCN(Cc2ccc(Cl)nc2)/C(=N/C#N)C1=O`, the outcome in the assay on Nilaparvata lugens, in the assay on Nephotettix cincticeps and in the assay on Bemisia tabaci was Active. Further, in the assay with Aphis gossypii [5], the mortality at 0.78 ppm worked out at 90%. Further, the mortality at 50 ppm with Aphis gossypii [2] was 90%. The negative logarithm of the Ki (pKi) in assay [4] is 8.22.
Regarding `N#C/N=C1\NCCN1Cc1ccc(Cl)nc1`, the mortality at 5 ppm in the assay on Aphis gossypii [1] is 90%. In the assay on Aphis gossypii [2], the mortality at 50 ppm is 90%. The pKi in assay [4] was 7.77.
On to `CN1C/C(=N\C#N)N(Cc2ccc(Cl)nc2)CC1=O`, for which the mortality at 5 ppm in the assay with Aphis gossypii [1] was < 50%. Also, the mortality at 50 ppm with Aphis gossypii [2] came to 70%.
As to `O=C1C(=S)NCCN1Cc1ccc(Cl)nc1`, in the assay on Aphis gossypii [3], the mortality at 0.5 ppm came out at 50%. Further, the mortality at 5 ppm in the assay with Aphis gossypii [1] came out at 50%. Moreover, in the assay on Aphis gossypii [2], the mortality at 50 ppm was found to be 90%. Further, the negative logarithm of the Ki (pKi) in assay [4] is 5.75.
In the case of `CO/N=C1/NCCN(Cc2ccc(Cl)nc2)C1=O`, in the assay with Aphis gossypii [3], the mortality at 0.5 ppm amounted to 50%. Further, the mortality at 5 ppm in the assay on Aphis gossypii [1] is 70%. In addition, in the assay on Aphis gossypii [2], the mortality at 50 ppm is 90%. In assay [4], this compound had a pKi of 5.82.
Consider `O=C1/C(=N\O)NCCN1Cc1ccc(Cl)nc1`, for which the mortality at 0.5 ppm in the assay with Aphis gossypii [3] was < 50%. In the assay with Aphis gossypii [1], the mortality at 5 ppm amounted to 50%. Moreover, in the assay on Aphis gossypii [2], the mortality at 50 ppm worked out at 70%.
